Apaf1 inhib – blocks human Apaf-1 apoptosome activity. O14727. reconstituted apoptosome caspase-3 activity, DEVD-Rh110 fluorescence. inhibition, % at 20 µM. 330,000 tested, 0.71% active; active = inhibition of at least 40% at 20 µM;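 note: plate controls were DMSO wells for no effect and DEVD-CHO caspase inhibitor wells for full effect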
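Material: reconstituted apoptosome with Apaf-1, cytochrome c, caspase-9, procaspase-3, dATP; medium: pH 7.5 Hepes buffer with CHAPS, BSA, DTT; also added: cytochrome c and DEVD-Rh110 substrate; timing: 30 min plus 50 min, RT; signal: Rh110 fluorescence intensity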
EBNA-1 inhibitor – blocks EBNA-1 binding to DNA; EBNA-1 DNA binding, fluorescence polarization; inhibition, % at 14.8 µM; 300,000 tested, 0.34% active; AID 1950; in the data active = inhibition above about 28%
proCasp7 act – activates human procaspase-7, counter-screen for procaspase-3 activators; P55210; recombinant procaspase-7, Ac-DEVD-pNA absorbance 405 nm; D23A/D198A/D206A triple mutant, cannot self-cleave; scale: DMSO 0, 5 µM enzyme 100; activation, % at 8.5 µM; 330,000 tested, 0.093% active; AID 463210;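 active = percent activation above the screen-wide mean plus 3 SD, cut at about 25% in these data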
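buffer or medium = Zinc-free HEPES/NaCl buffer, pH 7.4 | material = Procaspase-7 triple mutant (PC-7 D3A) | input = 2 µM procaspase-7 mutant as dispensed | signal = Epi-absorbance of released pNA at 405 nm, two timepoints | timing = 1 h preincubation, 2 h reaction | replicates = singlicate compound testing | evaluation = % activation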
GSTO1 inh – GSTO1 inhibition, counter-screen for RBBP9 inhibitors; P78417; 300,000 tested, 1.1% active; inhibition, % at 5.96 µM; recombinant GSTO1, activity-based probe fluorescence polarization;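 active = inhibition above the campaign mean inhibition plus 3 SD, cut at about 35% in these data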;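 note: 0% = GSTO1-1 with DMSO and 100% = wells lacking GSTO1-1 enzyme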
Target sequence (P78417 whole entry, looked up): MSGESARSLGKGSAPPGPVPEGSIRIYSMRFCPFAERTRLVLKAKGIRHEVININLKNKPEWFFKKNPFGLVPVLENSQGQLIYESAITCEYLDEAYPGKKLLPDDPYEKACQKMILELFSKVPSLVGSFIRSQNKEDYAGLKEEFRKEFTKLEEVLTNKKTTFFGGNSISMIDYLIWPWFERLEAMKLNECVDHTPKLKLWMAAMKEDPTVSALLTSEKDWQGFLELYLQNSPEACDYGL
proCasp3 act – activators of human procaspase-3. P42574. recombinant procaspase-3 D3A, Ac-DEVD-pNA absorbance 405 nm. activation, % at 8.5 µM. 330,000 tested, 0.11% active. AID 463141;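 active = activation above the mean of all tested compounds plus 3 SD, cut at about 21% in these data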;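 note: 0% = DMSO alone and 100% = DMSO wells spiked with extra 5 µM PC-3 D3A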
Target sequence (P42574 whole entry D9A/D28A/D175A): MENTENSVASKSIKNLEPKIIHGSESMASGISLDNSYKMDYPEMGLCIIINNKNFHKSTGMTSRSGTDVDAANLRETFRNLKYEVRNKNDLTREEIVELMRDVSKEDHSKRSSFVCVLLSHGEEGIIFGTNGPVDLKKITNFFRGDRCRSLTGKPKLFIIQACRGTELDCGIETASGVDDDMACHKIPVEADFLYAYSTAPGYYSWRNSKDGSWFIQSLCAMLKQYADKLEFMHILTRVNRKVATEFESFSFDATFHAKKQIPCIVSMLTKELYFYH
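Assay system – Procaspase-3 D3A mutant, all three cleavage aspartates alanine · Controls – DMSO-only low control, 5 µM PC-3 D3A high control · Schedule – 1 h compound preincubation, 2 h substrate hydrolysis at 25 °C · Signal – 405 nm absorbance of p-nitroaniline, reads at 0 and 120 min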
ZTA DNA inh – blocks Epstein-Barr virus ZTA, an EBNA-1 counter-screen. P03206. ZTA-DNA binding, fluorescence polarization. inhibition, % at 11 µM. 320,000 tested, 0.15% active. AID 2234; in the data active = inhibition above about 33%
Apaf-1 inh conf – Apaf-1 inhibition, single-dose confirmed; reconstituted apoptosome, caspase-3 DEVD-Rh110 fluorescence; inhibition, % at 20 µM; 1,800 tested, 25% active; shares compounds with Apaf1 inhib;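 active = mean inhibition of at least 40% at 20 µM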;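 note: plate controls were DMSO wells for no effect and DEVD-CHO caspase inhibitor control wells for full effect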
Rh110 quench – interferes with Rh110 fluorescence, flagging false Apaf-1 inhibitors. shares compounds with Apaf1 inhib. Rh110 fluorescence interference, quenched caspase reaction. activation (fluorescence interference), % at 20 µM. 1,800 tested, under 10 active;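 active = signal rise of 40% or more at 20 µM, treated as a fluorescence artifact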
Apaf1 inh interf – counter-screen for Apaf-1 inhibitors: fluorescence interference, dose response; shares compounds with Apaf1 inhib; fluorescence interference counterscreen, Apaf-1 assay format; IC50, µM; 460 tested, under 10 active; AID 588538; call rule not given here
Numbers without * were called inactive; ! = not confirmed by another sample. Shown are actives, neighbours in structure and some others; about 1.8% of the full set was active somewhere.

For Nc1ccc2nc(SCC(=O)Nc3ccc(N4CCOCC4)c(Cl)c3)sc2c1 the results were Apaf1 inhib 11, EBNA-1 inhibitor -4, proCasp7 act -3, GSTO1 inh 10, proCasp3 act -3 and ZTA DNA inh -1.
O=C(COc1cc(F)ccc1[N+](=O)[O-])NCCN1C(=O)CSC1=O was read as Apaf1 inhib -1, proCasp7 act -11 and proCasp3 act 12.
CCCCCCCCCCCCCCCC[n+]1ccc(/C=N/O)cc1 was read as Apaf1 inhib 80*, EBNA-1 inhibitor -8, proCasp7 act 7, GSTO1 inh 3, proCasp3 act -11, ZTA DNA inh 3, Apaf-1 inh conf 58*, Rh110 quench 17 and Apaf1 inh interf >100.
Screening CCOC(=O)c1c2ccc(OCC(=O)NN)cc2n2ccccc12 returned Apaf1 inhib 42*, EBNA-1 inhibitor -1, proCasp7 act 6, GSTO1 inh 40*, proCasp3 act 5, ZTA DNA inh 13, Apaf-1 inh conf 53*, Rh110 quench 0 and Apaf1 inh interf >100.
C[C@@H](C(=O)NC1CCN(Cc2ccccc2)CC1)N1C(=O)N2CCc3c([nH]c4ccccc34)[C@@]2(C)C1=O was read as Apaf1 inhib 2, EBNA-1 inhibitor -1, proCasp7 act -15, GSTO1 inh -2, proCasp3 act 4 and ZTA DNA inh -12.
`COc1ccc(Br)cc1C1CC(=O)N2CN(Cc3ccccc3)CSC2=C1C#N` (configuration not stated) gave Apaf1 inhib 78*, EBNA-1 inhibitor 2, proCasp7 act -28, GSTO1 inh -5, proCasp3 act -13, ZTA DNA inh 8, Apaf-1 inh conf 20 and Rh110 quench 0.
COc1ccc(NC(=O)c2cc(-c3ccncc3)nc3ccc(Br)cc23)cc1OC was read as Apaf1 inhib 45*, EBNA-1 inhibitor 3, proCasp7 act -3, GSTO1 inh 7, proCasp3 act 3, ZTA DNA inh 7, Apaf-1 inh conf 12 and Rh110 quench 8.
`Cn1c(=O)c2c(nc(CN3CCN(Cc4ccccc4)CC3)n2Cc2cccc(Cl)c2)n(C)c1=O` gave Apaf1 inhib 23, EBNA-1 inhibitor -2, proCasp7 act -2, GSTO1 inh 6, proCasp3 act -2 and ZTA DNA inh -9.
For CCOc1ccc(NC(=O)CN(C)C(=O)c2ccc(COc3ccccc3)cc2)cc1OCC the results were Apaf1 inhib 48*, proCasp7 act -8, proCasp3 act 1, ZTA DNA inh 0, Apaf-1 inh conf 40*, Rh110 quench 4 and Apaf1 inh interf >100.
O=C(O)c1ccc(NC2=C/C(=N/S(=O)(=O)c3ccccc3)c3ccccc3C2=O)cc1 was read as Apaf1 inhib 96*, Apaf-1 inh conf 97*, Rh110 quench -1 and Apaf1 inh interf >100.
Screening CC(=O)C(C(c1ccccc1)c1c[nH]c2ccccc12)[N+](=O)[O-] (configuration not stated) returned Apaf1 inhib 0, EBNA-1 inhibitor -8, proCasp7 act 0, GSTO1 inh -3, proCasp3 act -8 and ZTA DNA inh -6.
Screening CCOC(=O)N1CCN(C(=O)C2CC(=O)N(Cc3ccc(OC)cc3)C2)CC1 (configuration not stated) returned Apaf1 inhib -3, EBNA-1 inhibitor 1, proCasp7 act 2, GSTO1 inh 1, proCasp3 act 3 and ZTA DNA inh -3.
`O=C(c1ccc(F)c(S(=O)(=O)N2CCOCC2)c1)N1CCN(c2ncccn2)CC1` gave Apaf1 inhib -4, proCasp7 act -1, proCasp3 act -4 and ZTA DNA inh -14.
Screening CCCCNc1c(-c2ccc(SC(C)CC)cc2)nc2cnccn12 (configuration not stated) returned Apaf1 inhib 60*, proCasp7 act 2, proCasp3 act -2, Apaf-1 inh conf 46*, Rh110 quench 33 and Apaf1 inh interf >100.
CC(=O)Nc1ccc(C(=O)CCl)cc1 was read as Apaf1 inhib 5, proCasp7 act -23, proCasp3 act -7 and ZTA DNA inh -8.
`COC(=O)C1=C(C)N(Cc2ccccc2)C(=NCc2cc(OC)c(OC)c(OC)c2)N[C@H]1c1ccc(Br)cc1` gave Apaf1 inhib 55*, proCasp7 act 3, proCasp3 act -2, Apaf-1 inh conf 11 and Rh110 quench 7.
COc1cccc(Nc2ccccc2C(=O)O)c1 was read as Apaf1 inhib 14, EBNA-1 inhibitor -1, proCasp7 act -7, GSTO1 inh 8, proCasp3 act -2 and ZTA DNA inh 4.
O=C(Nc1nccs1)C1CCCN1/C=C/C(=O)C(F)(F)F (configuration not stated) was read as Apaf1 inhib -5, EBNA-1 inhibitor -1, proCasp7 act 1, GSTO1 inh 4, proCasp3 act -7 and ZTA DNA inh 9.
Screening CN(Cc1ccc(F)cc1)C(=O)CNC(=O)c1cccs1 returned Apaf1 inhib 56*, proCasp7 act 9, proCasp3 act 1, ZTA DNA inh 12, Apaf-1 inh conf 41*, Rh110 quench 4 and Apaf1 inh interf >100.
`COc1ccc(NC(=O)CCn2c(=S)[nH]c3ccccc3c2=O)cc1` gave Apaf1 inhib 86*, EBNA-1 inhibitor -6, proCasp7 act -7, GSTO1 inh 2, proCasp3 act 10, ZTA DNA inh -4, Apaf-1 inh conf 7 and Rh110 quench 5.
COc1ccc(C(CCN(Cc2ccc(OC)c(OC)c2)C(C)=O)c2ccccc2)cc1 (configuration not stated) was read as Apaf1 inhib -6, EBNA-1 inhibitor 11, proCasp7 act 11, GSTO1 inh 0, proCasp3 act 4 and ZTA DNA inh 1.
For COc1ccccc1-c1c(C#N)c(N)nc2c1CCc1ccccc1-2 the results were Apaf1 inhib 96*, EBNA-1 inhibitor -4, proCasp7 act -26, GSTO1 inh 18, proCasp3 act 11, ZTA DNA inh -2, Apaf-1 inh conf 28 and Rh110 quench 8.
`CCOC(=O)C1CCN(S(=O)(=O)c2ccc3c4c2CC(=O)N4CC(C)S3)CC1` (configuration not stated) gave Apaf1 inhib 44*, EBNA-1 inhibitor -4, proCasp7 act -11, GSTO1 inh -3, proCasp3 act 2, ZTA DNA inh 0, Apaf-1 inh conf 39 and Rh110 quench 18.

Bioassay records from PubChem BioAssay.
